# Assay results as given in ChEMBL document CHEMBL2331205, “Anti-hepatitis B virus and anti-cancer activities of novel isoflavone analogs” (Eur J Med Chem, 2013).
# Assays:
# [1] = Growth inhibition of human QGY7701 cells after 48 hrs by MTT assay; format: functional; conditions: QGY7701, 48 h
# Outline: (§1)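 Cells seeded at 8000/well, treated 24 h later in duplicate with a range of concentrations (DMSO stock 10 g/L diluted in fresh medium), 48 h at 37 °C, 5% CO2. MTT (5 mg/ml in PBS) added for 4 h, formazan dissolved in DMSO, absorbance read at 570 nm. IC50 is the concentration giving 50% survival.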
# Hepatitis B virus [2] = test: Antiviral activity against HBV infected in human HepG2(2.2.15) cells assessed as inhibition of viral replication after 9 days by fluorescence PCR method; format: functional, organism-based; conditions: HepG2 2.2.15, 216 h
# Outline: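 HepG2 2.2.15 cells given a range of compound concentrations for nine days; HBV DNA quantified by fluorescence PCR. IC50 taken as the concentration giving 50% inhibition of HBV DNA replication.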
# [3] = Cytotoxicity against human HepG2(2.2.15) cells compound treated for 48 hrs followed by incubation for 9 days by MTT assay; format: cell-based
# Outline: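 HepG2 2.2.15 cells kept 48 h in plates before adding compounds (DMSO stocks serially diluted in medium), then incubated at 37 °C for 9 days. Media-only wells as blank. MTT (5 g/L) added 4 h before lysis in 10% SDS/50% DMF, pH 7.2; OD at 570 nm gives percent cell death; CC50 derived.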
# [4] = Selectivity index, ratio of CC50 for human HepG2(2.2.15) cells to IC50 for HBV infected in human HepG2(2.2.15) cells assessed as inhibition of HBeAg production; format: functional
# Outline: (§2)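 Selectivity index calculated as CC50 in HepG2 2.2.15 cells (MTT, 9-day exposure) divided by IC50 for HBeAg or HBsAg reduction (ELISA of 9-day supernatants).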
# [5] = Growth inhibition of human L02 cells after 48 hrs by MTT assay; format: functional, cell-based; conditions: L02, 48 h; outline: as §1
# Huh-7 [6] = test: Ratio of 5-Fu IC50 to compound IC50 for human HuH7 cells after 48 hrs by MTT assay; format: functional
# HeLa = test: Growth inhibition of human HeLa cells after 48 hrs by MTT assay; format: functional, cell-based; outline: as §1
# [7] = Selectivity index, ratio of CC50 for human HepG2(2.2.15) cells to IC50 for HBV infected in human HepG2(2.2.15) cells assessed as inhibition of viral replication; format: functional
# Outline: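 Selectivity index calculated as CC50 in HepG2 2.2.15 cells (MTT, 9-day exposure) divided by IC50 for HBV DNA reduction measured by fluorescence PCR after 9 days.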
# Huh-7 [8] = test: Growth inhibition of human HuH7 cells after 48 hrs by MTT assay; format: functional, cell-based; conditions: Huh-7, 48 h; outline: as §1
# Hepatitis B virus [9] = test: Antiviral activity against HBV infected in human HepG2(2.2.15) cells assessed as inhibition of HBsAg production after 9 days by ELISA; format: functional, organism-based; conditions: HepG2 2.2.15, 216 h
# Outline: (§3)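 HepG2 2.2.15 cells (HBV-producing) given a range of compound concentrations for nine days; culture supernatants collected and HBsAg or HBeAg levels measured by ELISA. IC50 taken as the concentration giving 50% inhibition of antigen level.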
# [10] = Selectivity index, ratio of CC50 for human HepG2(2.2.15) cells to IC50 for HBV infected in human HepG2(2.2.15) cells assessed as inhibition of HBsAg production; format: functional; outline: as §2
# A549 [11] = test: Growth inhibition of human A549 cells after 48 hrs by MTT assay; format: functional, cell-based; conditions: A549, 48 h; outline: as §1
# Hepatitis B virus [12] = test: Antiviral activity against HBV infected in human HepG2(2.2.15) cells assessed as inhibition of HBeAg production after 9 days by ELISA; format: functional, organism-based; conditions: HepG2 2.2.15, 216 h; outline: as §3
# A549 [13] = test: Ratio of 5-Fu IC50 to compound IC50 for human A549 cells after 48 hrs by MTT assay; format: functional
Compound,IC50 (Hepatitis B virus [2]) [µM],IC50 (HeLa) [µM],IC50 (Huh-7 [8]) [µM],IC50 (Hepatitis B virus [9]) [µM],IC50 (A549 [11]) [µM],IC50 (Hepatitis B virus [12]) [µM],IC50 [1] [µM],CC50 at 48 h [3] [µM],Ratio CC50/IC50 [4],IC50 [5] [µM],Ratio IC50 (Huh-7 [6]),Ratio CC50/IC50 [7],Ratio CC50/IC50 [10],Ratio IC50 (A549 [13])
O=C(/C=C/c1coc2cc(O)ccc2c1=O)Nc1ccccc1,29,9.7,3.88,45.5,24.4,13.4,17.9,821,61.12,> 200,4,28.29,18.02,
COc1ccc2c(=O)c(/C=C/C(=O)Nc3cccc(Cl)c3)coc2c1,> 100,11.8,> 100,> 100,0.47,> 100,> 100,1100,,> 200,,,,12
COc1ccc2c(=O)c(/C=C/C(=O)Nc3ccc(Cl)cc3)coc2c1,67.5,> 100,37.1,91.7,> 100,20.9,> 100,272,12.97,> 200,,4.03,2.96,

# Further lines, with some results ahead:
IC50 (Hepatitis B virus [2]) [µM],IC50 (HeLa) [µM],IC50 (Huh-7 [8]) [µM],IC50 (Hepatitis B virus [9]) [µM],IC50 (A549 [11]) [µM],IC50 (Hepatitis B virus [12]) [µM],Compound,IC50 [1] [µM],CC50 at 48 h [3] [µM],Ratio CC50/IC50 [4],IC50 [5] [µM],Ratio IC50 (Huh-7 [6]),Ratio CC50/IC50 [7],Ratio CC50/IC50 [10],Ratio IC50 (A549 [13])
14.2,> 100,> 100,16.5,17.4,19.1,Cc1ccc(CNC(=O)/C=C/c2coc3cc(O)ccc3c2=O)cc1,24.9,501,26.16,> 200,,35.31,30.27,
4.7,> 100,8.43,10.2,> 100,2.34,COc1ccc(CNC(=O)/C=C/c2coc3cc(O)ccc3c2=O)cc1,10,718,306.82,> 200,,152.76,70.25,
24.3,> 100,7.57,14,22.5,14.4,COc1ccc(CNC(=O)/C=C/c2coc3cc(OC)ccc3c2=O)cc1,15.7,43,2.98,> 200,,1.77,3.08,
37,> 100,> 100,14.3,13.3,14.8,COc1ccc2c(=O)c(/C=C/C(=O)NCc3ccc(F)cc3F)coc2c1,> 100,79.2,5.35,> 200,,2.14,5.55,
